These results are taken from publication PMC8548355 (Medicinal Chemistry Research, 2021).

≈ marks a conversion by molar mass, not a printed value.

What is called MIC is the smallest concentration in the dilution series that meets the test's criterion for growth inhibition.

For test [1], the system named is E. coli ATCC 25922. As to the kind of experiment: MIC by broth microdilution against E. coli ATCC 25922. Format: cell-based. To be noted: Escherichia coli, ATCC25922, read-out: MIC against E. coli ATCC 25922. (In general: Broth dilution looks for growth in wells or tubes with falling amounts of substance.)
Test [2] deals with VRSA VRS 12. As to the kind of experiment: MIC against clinical VRSA isolate VRS 12. It is filed as cell-based. To be noted: Staphylococcus aureus, read-out: MIC against VRSA VRS 12.
Test [3] concerns MRSA NRS 10119. As to the kind of experiment: MIC against clinical MRSA isolate NRS 10119. Format: cell-based. The following applies: Staphylococcus aureus, MRSA|NRS10119, read-out: MIC against MRSA NRS 10119.
Test [4] relates to K. pneumoniae BAA 1705. Description: MIC by broth microdilution against K. pneumoniae BAA 1705. It is filed as cell-based. To be noted: Klebsiella pneumoniae, BAA1705, read-out: MIC against K. pneumoniae BAA 1705.
Test [5] concerns S. aureus ATCC 29213. Description: Time–kill kinetics. The following applies: 24 h. Format: cell-based, Staphylococcus aureus. The procedure, abridged:
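Bacteria diluted to ~10^6 cfu/mL and exposed to test compound at 1× and 10× MIC, with controls, at 37 °C for 24 h. Samples taken at 1, 6 and 24 h, serially diluted ten-fold in PBS, and spread on MHA. Plates incubated at 37 °C for 24 h and colonies counted. Surviving cfu/mL plotted against time with and without compound.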

The test system of test [6] is MRSA NRS 10198. As to the kind of experiment: MIC against clinical MRSA isolate NRS 10198. Format: cell-based. The following applies: Staphylococcus aureus, MRSA|NRS10198, read-out: MIC against MRSA NRS 10198.
Test [7] has as its system MRSA NRS 10129. Description: MIC against clinical MRSA isolate NRS 10129. Format: cell-based. To be noted: Staphylococcus aureus, MRSA|NRS10129, read-out: MIC against MRSA NRS 10129.
Test [8] concerns S. aureus ATCC 29213 pre-formed biofilm. As to the kind of experiment: Activity against pre-formed S. aureus biofilm. The following applies: 10× MIC, 24 h treatment, S. aureus ATCC 29213, compared to comparators. Format: cell-based, Staphylococcus aureus. The method in brief: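 Overnight culture in 1% TSB, shaken at 180 RPM at 37 °C, diluted 1:100 in fresh TSB. Biofilm grown statically for 48 h at 37 °C under an adhesive foil lid for low oxygen. Planktonic cells removed with three PBS (pH 7.4) rinses. Refilled with TSB containing test compound, 24 h at 37 °C. Washed, heat-fixed at 60 °C for 1 h, stained with 0.06% crystal violet for 10 min, eluted with 30% acetic acid, absorbance read at 600 nm.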

The test system of test [9] is MRSA NRS 10192. Description: MIC against clinical MRSA isolate NRS 10192. Format: cell-based. To be noted: Staphylococcus aureus, MRSA|NRS10192, read-out: MIC against MRSA NRS 10192.
For test [10], the system named is A. baumannii BAA 1605. Description: MIC by broth microdilution against A. baumannii BAA 1605. It is filed as cell-based. The following applies: Acinetobacter baumannii, BAA1605, read-out: MIC against A. baumannii BAA 1605.
Test [11] relates to S. aureus ATCC 29213. Description: MIC by broth microdilution against S. aureus ATCC 29213. The following applies: Staphylococcus aureus, ATCC29213, read-out: MIC against S. aureus ATCC 29213, broth microdilution, 37 °C, 16–18 h. It is filed as cell-based, Staphylococcus aureus.
In test [12] the test system is MRSA NRS 10191. As to the kind of experiment: MIC against clinical MRSA isolate NRS 10191. Format: cell-based. The following applies: Staphylococcus aureus, MRSA|NRS10191, read-out: MIC against MRSA NRS 10191.
Test [13] deals with VRSA VRS 1. As to the kind of experiment: MIC against clinical VRSA isolate VRS 1. It is filed as cell-based. The following applies: Staphylococcus aureus, read-out: MIC against VRSA VRS 1.
The test system of test [14] is MRSA NRS 10193. Description: MIC against clinical MRSA isolate NRS 10193. It is filed as cell-based. The following applies: Staphylococcus aureus, MRSA|NRS10193, read-out: MIC against MRSA NRS 10193.
Test [15] relates to VRSA VRS 4. As to the kind of experiment: MIC against clinical VRSA isolate VRS 4. Format: cell-based. To be noted: Staphylococcus aureus, read-out: MIC against VRSA VRS 4.
Test [16] relates to MRSA NRS 10100. Description: MIC against clinical MRSA isolate NRS 10100. It is filed as cell-based. To be noted: Staphylococcus aureus, MRSA|NRS10100, read-out: MIC against MRSA NRS 10100.
The test system of test [17] is MRSA NRS 10186. As to the kind of experiment: MIC against clinical MRSA isolate NRS 10186. It is filed as cell-based. To be noted: Staphylococcus aureus, MRSA|NRS10186, read-out: MIC against MRSA NRS 10186.
In test [18] the test system is MRSA NRS 10194. As to the kind of experiment: MIC against clinical MRSA isolate NRS 10194. It is filed as cell-based. The following applies: Staphylococcus aureus, MRSA|NRS10194, read-out: MIC against MRSA NRS 10194.
Test [19] deals with clinical MDR S. aureus isolates (MRSA and VRSA). As to the kind of experiment: MIC against clinical MDR S. aureus isolates, whole panel. Format: cell-based, Staphylococcus aureus. To be noted: nine MRSA and three VRSA strains.
Test [20] deals with S. aureus ATCC 29213. As to the kind of experiment: Drug interaction of 22 with FDA-approved drugs, checkerboard method. Format: cell-based, Staphylococcus aureus. The following applies: Staphylococcus aureus, ATCC29213, 24 h, read-out: MIC (drug alone).
In test [21] the test system is S. aureus. The following applies: similar activity to 20–23; cited from earlier work.

`O=C(Nc1ccc(Br)c(C(F)(F)F)c1)c1cc(Cl)ccc1O` [Compound 22, 5-Chloro-N-(4ʹ-bromo-3ʹ-(trifluoromethyl)phenyl)-2-hydroxybenzamide]: the minimal inhibitory concentration (MIC) in [1] was greater than 64 µg/mL; in test [2], 0.0625 µg/mL (≈ 0.158 µM); in test [3], 0.0312 µg/mL (≈ 0.0791 µM); in test [4] it was greater than 64 µg/mL; in [6] it was 0.0625 µg/mL (≈ 0.158 µM); in test [7] it was 0.0625 µg/mL (≈ 0.158 µM). Besides, the MIC in test [9] was 0.0312 µg/mL (≈ 0.0791 µM); in [10], greater than 64 µg/mL; in test [11], 0.25 µg/mL (≈ 0.634 µM); in [12], 0.0625 µg/mL (≈ 0.158 µM); in test [13] it was 0.0312 µg/mL (≈ 0.0791 µM); in test [14] it was 0.0625 µg/mL (≈ 0.158 µM). The minimal inhibitory concentration (MIC) in test [15] was found to be 0.0625 µg/mL (≈ 0.158 µM); in test [16] it was 0.0625 µg/mL (≈ 0.158 µM); in [17], 0.0625 µg/mL (≈ 0.158 µM); in test [18], 0.0625 µg/mL (≈ 0.158 µM); in test [20], 0.5 µg/mL. Besides, the “Type of killing in time–kill kinetics (in words)” value in [5] (1× and 10× MIC) is on record as “concentration-dependent bactericidal activity”. Moreover, the “cfu reduction in time–kill kinetics” value in test [5] (10× MIC) is reported as ~ 8 log10 cfu/mL. In addition, the “Reduction in pre-formed biofilm” value in test [8] was “more significant reduction (P < 0.0005)”. In addition, the “MIC against MRSA and VRSA isolates (range over the panel)” value in test [19] was in the range of 0.031 to 0.062 µg/mL.
Consider `O=C(Nc1cc(C(F)(F)F)cc(C(F)(F)F)c1)c1cc(Cl)ccc1O` [IMD0354, N-[3,5-Bis(trifluoromethyl)phenyl]-5-chloro-2-hydroxybenzamide], for which the “MIC (reported)” value in test [21] is recorded as 0.25 µg/mL (≈ 0.652 µM).
